Here are results for ten compounds from ChEMBL document CHEMBL5338819, “Tuning the Metabolic Stability of Visual Cycle Modulators through Modification of an RPE65 Recognition Motif” (J Med Chem, 2023).

The term IC50 denotes the concentration needed to halve the response being measured. By Vmax is commonly meant the rate approached at saturating substrate. A word on the Km: it is the substrate concentration at which the rate is half of its maximum.

In data set [1] the target is T1, Retinoid isomerohydrolase (Mus musculus) (UniProt Q91ZQ5).
T1 sequence (whole entry): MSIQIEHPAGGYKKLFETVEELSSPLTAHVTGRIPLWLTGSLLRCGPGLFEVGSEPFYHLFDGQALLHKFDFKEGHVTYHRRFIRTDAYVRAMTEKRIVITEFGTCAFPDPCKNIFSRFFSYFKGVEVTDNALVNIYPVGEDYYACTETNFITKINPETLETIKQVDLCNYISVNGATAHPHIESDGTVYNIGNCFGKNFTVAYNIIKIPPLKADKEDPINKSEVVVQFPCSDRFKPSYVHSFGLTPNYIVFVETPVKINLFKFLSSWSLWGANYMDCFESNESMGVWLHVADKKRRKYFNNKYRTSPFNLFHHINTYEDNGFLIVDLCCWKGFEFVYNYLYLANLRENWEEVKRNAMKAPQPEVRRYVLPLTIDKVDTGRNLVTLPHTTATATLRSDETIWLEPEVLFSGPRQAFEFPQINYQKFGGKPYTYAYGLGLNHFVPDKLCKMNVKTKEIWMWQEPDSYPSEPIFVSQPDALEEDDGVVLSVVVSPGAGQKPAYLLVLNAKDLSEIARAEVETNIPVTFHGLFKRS
The data set can be described thus: In vivo inhibition of RPE65 in BALB/cJ mouse eye by measuring 11-cis-retinal level per eye at 10 mg/kg,ip administrated by HPLC analysis. The data set is classed as functional, organism-based.

Data set [2] concerns the target T1, Retinoid isomerohydrolase (Mus musculus). The data set is described as follows: In vivo inhibition of RPE65 in BALB/cJ mouse eye by measuring 11-cis-retinal level per eye at 10 mg/kg,ip administrated and measured after 4 hrs of dark adaptation by HPLC analysis. The class given is functional, organism-based.
Data set [3] shares this target. The data set can be described thus: In vivo inhibition of RPE65 in BALB/cJ mouse eye by measuring 11-cis-retinal level per eye at 10 mg/kg,ip administrated and measured after 24 hrs of dark adaptation by HPLC analysis. The data set is classed as functional, organism-based.
For data set [4] the target is unchanged. The data set can be described thus: In vivo inhibition of RPE65 in BALB/cJ mouse eye by measuring retinyl ester level per eye at 10 mg/kg,ip administrated and measured after 24 hrs of dark adaptation by HPLC analysis. The data set is classed as functional, organism-based.
For data set [5] the target is unchanged. The data set is described as follows: In vivo inhibition of RPE65 in BALB/cJ mouse eye by measuring retinyl ester level per eye at 10 mg/kg,ip administrated by HPLC analysis. The data set is classed as functional, organism-based.
The target is the same in data set [6]. The data set is described as follows: In vivo inhibition of RPE65 in BALB/cJ mouse eye by measuring retinyl ester level per eye at 10 mg/kg,ip administrated and measured after 4 hrs of dark adaptation by HPLC analysis. The class given is functional, organism-based.
Data set [7] has as its target Retinoid isomerohydrolase (Bos taurus, UniProt Q28175). The data set can be described thus: Inhibition of RPE65 in bovine microsomes assessed as reduction on 11-cis-retinol production incubated for 1 hr by HPLC analysis. Also on record: species or system Microsome.
Data set [8] addresses Retinoid isomerohydrolase (Bos taurus) (UniProt Q28175). The data set is described as follows: Inhibition of RPE65 in bovine microsomes assessed as reduction on 11-cis-retinol production at 0.5 to 50 uM incubated for 1 hr by HPLC analysis. The conditions noted are these: Microsome, dose 0.5-50 µM.
Data set [9] is described as follows: Drug concentration in C57BL/6J mouse serum assessed as emixustat concentration at 10 mg/kg,ip administrated and measured after 4 hr by HPLC-MS analysis. The data set is classed as ADME, organism-based. The conditions noted are these: in vivo, read-out: Ct.
Data set [10] can be described thus: Drug concentration in mouse aorta measured after 4 hr by HPLC analysis. The conditions noted are these: read-out: Drug uptake. The data set is classed as ADME, tissue-based.
The nature of data set [11]: Intrinsic clearance in mouse liver microsomes measured upto 60 mins in presence of NADPH by HPLC analysis. The data set is classed as ADME, Microsome. The conditions noted are these: 1 h. A general note: Liver microsomes are a subcellular fraction often used to study metabolism.
Data set [12] is described as follows: Drug concentration in C57BL/6J mouse eye assessed per eye at 10 mg/kg,ip administrated and measured after 4 hr by HPLC-MS analysis. The data set is classed as ADME, organism-based. The conditions noted are these: in vivo.
Data set [13] can be described thus: Drug concentration in C57BL/6J mouse serum at 10 mg/kg,ip administrated and measured after 1 hr by HPLC-MS analysis. The conditions noted are these: read-out: Ct. The class given is ADME, organism-based.
A short description of data set [14]: Metabolic stability in mouse liver microsomes assessed as CYP450-mediated metabolism by measuring Vmax measured upto 60 mins in presence of NADPH by Michaelis-Menten based HPLC analysis. The class given is ADME, Microsome. The conditions noted are these: 1 h.
Data set [15] in a line: Metabolic stability in mouse liver microsomes assessed as CYP450-mediated metabolism by measuring initial velocity at 25 uM measured upto 60 mins in presence of NADPH by HPLC analysis. The class given is ADME, Microsome. The conditions noted are these: 1 h.
A short description of data set [16]: Drug metabolism in mouse aorta assessed as VAP-1 mediated oxidative deaminated product formation by measuring ACU-5201 metabolite concentration by HPLC analysis. The data set is classed as ADME, tissue-based.
Data set [17] is described as follows: Drug concentration in C57BL/6J mouse eye assessed as emixustat concentration per eye at 10 mg/kg,ip administrated and measured after 24 hr by HPLC-MS analysis. The data set is classed as ADME, organism-based. The conditions noted are these: in vivo.
A short description of data set [18]: Drug metabolism in mouse aorta assessed as VAP-1 mediated oxidative deaminated product formation by measuring ACU-5201 metabolite concentration and measured after 1 hr by HPLC analysis. The class given is ADME, tissue-based.
Data set [19] is described as follows: Metabolic stability in mouse liver microsomes assessed as CYP450-mediated metabolism by measuring initial velocity at 50 uM measured upto 60 mins in presence of NADPH by HPLC analysis. The class given is ADME, Microsome. The conditions noted are these: 1 h.
Data set [20] is described as follows: Drug concentration in mouse aorta by HPLC analysis. The data set is classed as ADME, tissue-based. The conditions noted are these: in vitro, read-out: Drug uptake.
Data set [21] can be described thus: Drug concentration in C57BL/6J mouse eye assessed per eye at 10 mg/kg,ip administrated and measured after 24 hr by HPLC-MS analysis. The data set is classed as ADME, organism-based. The conditions noted are these: in vivo.
A short description of data set [22]: Metabolic stability in mouse liver microsomes assessed as CYP450-mediated metabolism by measuring initial velocity at 200 uM measured upto 60 mins in presence of NADPH by HPLC analysis. The data set is classed as ADME, Microsome. The conditions noted are these: 1 h.
The nature of data set [23]: Metabolic stability in mouse liver microsomes assessed as CYP450-mediated metabolism by measuring initial velocity at 100 uM measured upto 60 mins in presence of NADPH by HPLC analysis. The data set is classed as ADME, Microsome. The conditions noted are these: 1 h.
A short description of data set [24]: Drug metabolism in mouse aorta assessed as VAP-1 mediated oxidative deaminated product formation by measuring ACU-5201 metabolite concentration and measured after 4 hr by HPLC analysis. The data set is classed as ADME, tissue-based.
Data set [25] is described as follows: Drug concentration in C57BL/6J mouse serum assessed as emixustat concentration at 10 mg/kg,ip administrated and measured after 1 hr by HPLC-MS analysis. The data set is classed as ADME, organism-based. The conditions noted are these: in vivo, read-out: Ct.
A short description of data set [26]: Metabolic stability in mouse liver microsomes assessed as CYP450-mediated metabolism by measuring Km measured upto 60 mins in presence of NADPH by Michaelis-Menten based HPLC analysis. The conditions noted are these: 1 h. The class given is ADME, Microsome.
Data set [27] in a line: Metabolic stability in mouse liver microsomes assessed as CYP450-mediated metabolism by measuring initial velocity at 15 uM measured upto 60 mins in presence of NADPH by HPLC analysis. The data set is classed as ADME, Microsome. The conditions noted are these: 1 h.
Data set [28] in a line: Drug concentration in mouse aorta measured after 1 hr by HPLC analysis. The conditions noted are these: read-out: Drug uptake. The data set is classed as ADME, tissue-based.
The target in data set [29] is Retinoid isomerohydrolase (Bos taurus) (UniProt Q28175). The data set is described as follows: Inhibition of RPE65 in bovine microsomes assessed as fold decrease in 11-cis-retinol production at 0.02 to 10 uM incubated for 1 hr by HPLC analysis. The conditions noted are these: Microsome, dose 0.02-10 µM. The procedure, abridged: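 Bovine RPE microsomes in 10 mM BTP pH 7.4 with 1% BSA, 5 mM pyrophosphate and 16.4 µM apo-CRALBP (His-tagged, E. coli-expressed, Ni-purified). Amine in DMF, 0–10 µM final, was preincubated 2 min. All-trans-retinol was added, then 1 h at 37 °C in the dark. Reaction was quenched with methanol and extracted with hexane. 11-cis-retinol was quantified by normal-phase HPLC.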
Chain of Retinoid isomerohydrolase (Bos taurus) (Q28175 2-533 limits assumed): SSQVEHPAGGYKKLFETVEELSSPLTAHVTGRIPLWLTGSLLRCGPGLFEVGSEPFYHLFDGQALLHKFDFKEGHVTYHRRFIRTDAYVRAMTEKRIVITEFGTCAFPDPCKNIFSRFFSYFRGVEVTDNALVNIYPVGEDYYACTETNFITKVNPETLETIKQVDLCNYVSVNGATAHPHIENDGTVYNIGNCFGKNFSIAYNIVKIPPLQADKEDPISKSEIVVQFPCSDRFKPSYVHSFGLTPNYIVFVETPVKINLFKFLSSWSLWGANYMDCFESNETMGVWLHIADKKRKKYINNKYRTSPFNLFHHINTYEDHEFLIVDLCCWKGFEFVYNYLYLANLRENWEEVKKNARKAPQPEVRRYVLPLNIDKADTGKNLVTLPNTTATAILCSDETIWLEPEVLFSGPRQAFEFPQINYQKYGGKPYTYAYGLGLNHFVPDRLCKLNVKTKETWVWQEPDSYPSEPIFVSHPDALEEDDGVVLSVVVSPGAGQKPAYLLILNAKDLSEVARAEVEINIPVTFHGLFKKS

Structures are written as SMILES. Calls of active or inactive are those of the source. No cut-off for these calls is given here.

Chain of Retinoid isomerohydrolase (Q28175 whole entry): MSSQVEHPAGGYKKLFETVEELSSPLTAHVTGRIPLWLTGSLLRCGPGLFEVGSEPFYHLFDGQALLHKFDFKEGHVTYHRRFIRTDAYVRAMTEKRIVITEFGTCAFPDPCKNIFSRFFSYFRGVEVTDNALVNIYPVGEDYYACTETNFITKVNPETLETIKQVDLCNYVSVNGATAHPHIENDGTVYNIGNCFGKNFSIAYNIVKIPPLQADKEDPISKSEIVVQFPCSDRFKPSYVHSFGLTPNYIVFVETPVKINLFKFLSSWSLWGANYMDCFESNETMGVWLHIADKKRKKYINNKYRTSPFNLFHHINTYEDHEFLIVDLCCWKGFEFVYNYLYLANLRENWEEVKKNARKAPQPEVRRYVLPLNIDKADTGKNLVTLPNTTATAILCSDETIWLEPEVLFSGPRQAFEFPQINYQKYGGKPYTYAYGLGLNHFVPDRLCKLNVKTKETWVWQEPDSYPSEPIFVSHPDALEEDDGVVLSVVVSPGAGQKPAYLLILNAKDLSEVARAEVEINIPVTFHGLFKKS

For `CC(CN)Cc1cccc(OCC2CCCCC2)c1` (configuration not stated), the Activity in [1] worked out at 17.4 pmol; in data set [2], 323 pmol; in data set [3], 254 pmol; in [4], 85.6 pmol; in [5], 256 pmol; in data set [6] it was 112 pmol. In addition, the concentration for half-maximal inhibition (IC50) in data set [7] (read-out: IC50) was 0.39 µM.
For `NC(CCO)c1cccc(OCC2CCCCC2)c1` (configuration not stated), the IC50 result in data set [7] is “Not Active”. In data set [8], the inhibition entry is “inactive”.
As for `CNCCC(O)c1cccc(OCC2CCCCC2)c1` (configuration not stated), the concentration in [9] came out at 0.0795 µM; in [20], 100 µM; in data set [25], 0.0523 µM. The Activity amounted to 13.8 pmol in data set [1]; 22.5 pmol in data set [2]; 202 pmol in data set [3]; 215 pmol in data set [4]; 297 pmol in data set [5]; 396 pmol in data set [6]. The concentration at 4 h in data set [10] was found to be 89.1 µM. Further, the CLH in [11] was determined as 30700 µL/min/mg. Besides, the Ct in data set [12] amounted to 7.609 pmol; in data set [17], 1.329 pmol; in data set [21], 0 pmol. Moreover, the concentration at 1 h is 0.75 µM in data set [13] and 101 µM in data set [28]. Moreover, in data set [14], the Vmax is recorded as 119.5 pmol/min. For the same compound, the V0 was 54.17 pmol/min in data set [15]; 64.21 pmol/min in data set [19]; 97.45 pmol/min in [22]; 89.82 pmol/min in [23]; 23.38 pmol/min in [27]. In addition, the Drug metabolism amounted to 0 µM in [16], 0.48 µM in [18] and 3.76 µM in data set [24]. The IC50 in [7] (read-out: IC50) was determined as 0.29 µM. The Km in data set [26] stood at 0.039 µM.
Consider `CC(CN)Cc1ccc(F)c(OCC2CCCCC2)c1` (configuration not stated), for which the Activity was 23.5 pmol in data set [1]; 413 pmol in data set [2]; 398 pmol in data set [3]; 123 pmol in data set [4]; 260 pmol in data set [5]; 101 pmol in data set [6]. Besides, the IC50 entry in [7] is “Not Active”.
Turning to `NC(CO)Cc1ccc(OCC2CCCCC2)cc1` (configuration not stated), the IC50 entry in [7] is recorded as “Not Active”. Also, in data set [8], the inhibition result was “inactive”.
Take `NCCc1cccc(OCC2CCCCC2)c1`: the Activity in [1] came out at 16 pmol; in [2], 393 pmol; in [3], 406 pmol; in data set [4] it was 65 pmol; in data set [5], 254 pmol; in data set [6] it was 89.5 pmol.
In the case of `NC(CO)Cc1cccc(OCC2CCCCC2)c1` (configuration not stated), in data set [7], the IC50 result is “Not Active”. Besides, in [8], the inhibition entry is “inactive”.
Regarding `NCCC(O)c1ccc(OCC2CCCCC2)cc1` (configuration not stated), the IC50 in [7] (read-out: IC50) was determined as 8.08 µM.
In the case of `CC(CCN)c1cccc(OCC2CCCCC2)c1` (configuration not stated), the Activity turned out to be 25.6 pmol in [1]; 94.4 pmol in [2]; 370 pmol in data set [3]; 124 pmol in data set [4]; 292 pmol in [5]; 436 pmol in [6]. The fold change (FC) in data set [29] is 4.
Regarding `NCCCc1cccc(OCC2CCCCC2)c1`, the fold change (FC) in data set [29] is 8.
